Drawing on ChEMBL document CHEMBL1138085, “Thiazolo[5,4-f]quinazolin-9-ones, inhibitors of glycogen synthase kinase-3” (Bioorg Med Chem Lett, 2006), this text covers IC50 for eleven compounds.

pIC50: −log10 of the molar value. Where only a bound is given, the exact number is not on record here.

For experiment [1], the target named is Cyclin-dependent kinase 5/CDK5 activator 1 (Homo sapiens, UniProt Q00535). As to the kind of experiment: Inhibition of CDK5/p25 in presence of 15 uM ATP. Type of experiment: protein-complex assay. The method in brief: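 Kinase activity assayed with histone H1 as protein substrate and ATP at 15 μM final; procedure otherwise as previously described.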
Sequence of Cyclin-dependent kinase 5/CDK5 activator 1 (Q00535 whole entry): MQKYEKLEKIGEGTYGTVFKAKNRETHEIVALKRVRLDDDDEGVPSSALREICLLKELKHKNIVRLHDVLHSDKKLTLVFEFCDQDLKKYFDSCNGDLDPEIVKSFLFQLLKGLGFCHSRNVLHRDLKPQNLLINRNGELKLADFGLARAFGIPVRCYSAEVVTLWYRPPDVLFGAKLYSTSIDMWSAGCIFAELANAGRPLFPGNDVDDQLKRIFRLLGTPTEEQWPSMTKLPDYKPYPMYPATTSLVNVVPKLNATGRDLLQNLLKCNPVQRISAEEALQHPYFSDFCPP
Sequence of Cyclin-dependent kinase 5/CDK5 activator 1 (Q15078 whole entry, further chain): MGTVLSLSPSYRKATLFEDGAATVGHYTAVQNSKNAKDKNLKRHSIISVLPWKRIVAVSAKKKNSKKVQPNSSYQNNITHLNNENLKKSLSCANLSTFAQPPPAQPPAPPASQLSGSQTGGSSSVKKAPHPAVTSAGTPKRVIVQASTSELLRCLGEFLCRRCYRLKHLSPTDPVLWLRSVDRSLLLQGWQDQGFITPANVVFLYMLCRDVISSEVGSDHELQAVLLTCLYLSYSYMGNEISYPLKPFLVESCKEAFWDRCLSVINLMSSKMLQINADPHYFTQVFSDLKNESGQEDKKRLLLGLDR
The target in experiment [2] is Glycogen synthase kinase-3 (Homo sapiens, UniProt P49840+P49841). Description: Inhibition of GSK3alpha/beta in presence of 15 uM ATP. Type of experiment: protein assay. The method in brief: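 Assayed against GSK-3α/β using GS-1 peptide as substrate, final ATP 15 μM; conditions otherwise follow earlier published method.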
In experiment [3] the target is Cyclin-dependent kinase 1/cyclin B (Homo sapiens, UniProt P06493). Description: Inhibition of CDK1/cyclinB in presence of 15 uM ATP. It counts as protein-complex assay.

For `O=c1c2c(ccc3nc(C4=NCCN4)sc32)ncn1Cc1ccccc1`, the negative logarithm of the IC50 (pIC50) in experiment [1] is less than 5.00. Besides, the IC50 in experiment [2] is greater than 10 µM.
`CCn1cnc2ccc3nc(C4=NCCN4)sc3c2c1=O`: the pIC50 in experiment [3] and in experiment [1] was less than 4.00 each time. Besides, in experiment [2], the IC50 worked out at 4.2 µM.
On to `COc1ccc(Cn2cnc3ccc4nc(C5=NCCN5)sc4c3c2=O)cc1`, for which, in experiment [3], the pIC50 was less than 5.00. The IC50 in experiment [2] was greater than 10 µM.
For the compound `CCn1cnc2ccc3nc(C(=N)NCCN(C)C)sc3c2c1=O`, the 50% inhibitory concentration (IC50) in experiment [2] is 1.3 µM.
As for `CCCn1cnc2ccc3nc(C4=NCCN4)sc3c2c1=O`, the pIC50 in experiment [3] and in experiment [1] was less than 4.00 in each case. In addition, the half-maximal inhibitory concentration (IC50) in experiment [2] turned out to be 1.6 µM.
In the case of `CC(C)n1cnc2ccc3nc(C(=N)NCCN(C)C)sc3c2c1=O`, the pIC50 in experiment [3] is 5.00; in experiment [1], 5.40. For the same compound, the IC50 in experiment [2] is 0.56 µM.
For the compound `CC(C)Cn1cnc2ccc3nc(C4=NCCN4)sc3c2c1=O`, the pIC50 was 4.07 in experiment [3] and less than 4.00 in experiment [1]. Further, in experiment [2], the IC50 turned out to be 4.6 µM.
As for `CC(C)CCn1cnc2ccc3nc(C4=NCCN4)sc3c2c1=O`, the pIC50 in experiment [3] and in experiment [1] was less than 5.00 in each case. Further, in experiment [2], the IC50 is greater than 10 µM.
As for `CCn1cnc2ccc3nc(C(=N)NC(C)C)sc3c2c1=O`, in experiment [2], the IC50 was found to be 7.2 µM.
Take `CC(C)n1cnc2ccc3nc(C4=NCCN4)sc3c2c1=O`: the pIC50 in experiment [3] and in experiment [1] was less than 4.00 in each case. Also, the IC50 in experiment [2] came to 1.6 µM.
Take `CC(C)NC(=N)c1nc2ccc3ncn(C(C)C)c(=O)c3c2s1`: in experiment [2], the IC50 amounted to 9.4 µM.
